Here are results for one molecule from PubChem BioAssay AID504392 (Broad Institute, 2011).

This experiment in a line: apoptosis induction in mouse embryonic fibroblasts – cell-based, wild-type MEF, caspase luminescence, dry powder, set 2, counter-screen for Bcl2-A1 inhibitor project, dose response (AID 504392). The conditions noted are these: CaspaseGlo luminescence, 3 h; series mostly up to 35 µM. A digest of the protocol: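 Material: wild-type mouse embryonic fibroblasts, not A1–BIM primed; Timing: 3 h 37 °C exposure, 30 min cooling, 1 h incubation; Detection: luminescence with CaspaseGlo caspase reagent; Read-out: caspase activation.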

The source made the active and inactive calls.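 The calls were made as follows: active = fitted curve rising past 10% caspase activation at or below the top valid dose; inactive = activity opposite to the expected rise, or the rest.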

Regarding `C/C1=C/C(=O)O[C@@H]2C[C@@H](CC[C@H](C)/C=C\CC1)O[C@@](O)(C1CSC(=O)N1)C2` (stereo partly specified), the call was inactive.
